Structures are written as SMILES. Numbered stars: 1 amine (or outer) side, 2 acyl side, 3 side chain; on linkers, the order of the positions; unused ones are H or OH. Bridge positions count the residues as written; N and C are the ends. Square brackets hold non-standard residues; d marks the D form. Peptide text beside a SMILES is read from it. X1 = O=C(CC1(S[*:2])CCCCC1)[*:1]

As usually defined, the pA2 is a measure of antagonist potency on a negative log scale.

Experiment [1] concerns the target T1, Vasopressin receptor (Rattus norvegicus) (UniProt P48974+P30560+Q00788). Description: Antivasopressor potency in terms of blood pressure response in rats anesthetized with urethane and pretreated with phenoxybenzamine. Format: functional. In short, it runs like this: (§1)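 Rats anesthetized with urethane, pretreated with phenoxybenzamine; blood pressure responses recorded. USP posterior pituitary reference standard as agonist, given intravenously with antagonist. ED (nmol/kg) is the antagonist dose at which 2x units of agonist match the response to x units without antagonist, log-interpolated from doses above and below. In vivo pA2 uses assumed distribution volume 67 mL/kg.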

The target in experiment [2] is T2, Vasopressin receptor (Rattus norvegicus, UniProt P48974+P30560+Q00788). Description: Antivasopressor potency in terms of negative logarithm of the effective doses divided by the estimated volume of distribution. Format: functional. In short, it runs like this:
as §1

The target of experiment [3] is T1, Vasopressin receptor (Rattus norvegicus). Nature of the experiment: Antiantidiuretic potency in terms of measuring changes in urine flow in water-loaded rats under ethanol anesthesia. Format: functional. In short, it runs like this:
(§2)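 Water-loaded rats under ethanol anesthesia; urine flow followed. USP posterior pituitary reference standard as agonist, all injections intravenous. Effective dose (nmol/kg) is the antagonist dose reducing the response to 2x units of agonist to that of x units alone, interpolated on a log scale between bracketing doses. pA2 = negative log of ED divided by assumed distribution volume 67 mL/kg.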

Experiment [4] addresses T2, Vasopressin receptor. Nature of the experiment: Antiantidiuretic potency in terms of negative logarithm of the effective doses divided by the estimated volume of distribution. Format: functional, Urine. In short, it runs like this: as §2

As to `CCOc1ccc(C[C@H]2NC(=O)CC3(CCCCC3)SSC[C@@H](C(=O)N3CCC[C@H]3C(=O)NCCN)NC(=O)[C@H](CC(N)=O)NC(=O)[C@H](C(C)C)NC(=O)[C@H](Cc3ccccc3)NC2=O)cc1`, the ED in experiment [1] is 0.75 nM/kg; in experiment [3], 1.6 nM/kg. Besides, the pA2 on Vasopressin receptor [2] is 7.95; at Vasopressin receptor [4], 7.64.

Turning to `CC[C@H](C)[C@@H]1NC(=O)[C@H](Cc2ccccc2)NC(=O)[C@@H](Cc2ccccc2)NC(=O)CC2(CCCCC2)SSC[C@@H](C(=O)N2CCC[C@H]2C(=O)N[C@@H](CCCN=C(N)N)C(=O)NCCN)NC(=O)[C@H](CC(N)=O)NC1=O`, the values for the ED in experiment [1] and in experiment [3] were 0.88 nM/kg and 0.55 nM/kg, respectively. Besides, the pA2 is listed as 7.89 on Vasopressin receptor [2] and 8.11 at Vasopressin receptor [4].

With `CCOc1ccc(C[C@H]2NC(=O)CC3(CCCCC3)SSC[C@@H](C(=O)N3CCC[C@H]3C(=O)N[C@@H](CCCN=C(N)N)C(=O)NCCN)NC(=O)[C@H](CC(N)=O)NC(=O)[C@H]([C@@H](C)CC)NC(=O)[C@H](Cc3ccccc3)NC2=O)cc1`, the ED amounted to 0.32 nM/kg in experiment [1] and 0.77 nM/kg in experiment [3]. For the same molecule, the pA2 is 8.33 at Vasopressin receptor [2] and 8 on Vasopressin receptor [4].

In the case of `CC[C@H](C)[C@@H]1NC(=O)[C@H](Cc2ccccc2)NC(=O)[C@@H](Cc2ccccc2)NC(=O)CC2(CCCCC2)SSC[C@@H](C(=O)N2CCC[C@H]2C(=O)N[C@@H](CCCN=C(N)N)C(=O)NCC(N)=O)NC(=O)[C@H](CC(N)=O)NC1=O` ([dF]FINCPRG-NH2; linker N-5 via X1), the ED in experiment [1] turned out to be 0.99 nM/kg; in experiment [3], 0.46 nM/kg. The pA2 on Vasopressin receptor [2] was 7.86; at Vasopressin receptor [4], 8.24.

For `CC[C@H](C)[C@@H]1NC(=O)[C@H](Cc2ccccc2)NC(=O)[C@@H](Cc2ccccc2)NC(=O)CC2(CCCCC2)SSC[C@@H](C(=O)N2CCC[C@H]2C(=O)N[C@@H](CCCN=C(N)N)C(=O)NCC(=O)NCCN)NC(=O)[C@H](CC(N)=O)NC1=O`, the ED in experiment [1] stood at 1.8 nM/kg; in experiment [3], 0.57 nM/kg. The pA2 at Vasopressin receptor [2] is 7.58; at Vasopressin receptor [4], 8.1.

Regarding `CCOc1ccc(C[C@H]2NC(=O)CC3(CCCCC3)SSC[C@@H](C(=O)N3CCC[C@H]3C(=O)NCCNC(=O)[C@H](N)CCCN=C(N)N)NC(=O)[C@H](CC(N)=O)NC(=O)[C@H](C(C)C)NC(=O)[C@H](Cc3ccccc3)NC2=O)cc1`, the pA2 was 8.15 at Vasopressin receptor [2] and 7.92 on Vasopressin receptor [4].

For `CCOc1ccc(C[C@H]2NC(=O)CC3(CCCCC3)SSC[C@@H](C(=O)N3CCC[C@H]3C(=O)N[C@@H](CCCN=C(N)N)C(=O)NCCNC(=O)[C@@H](N)CCCN=C(N)N)NC(=O)[C@H](CC(N)=O)NC(=O)[C@H]([C@@H](C)CC)NC(=O)[C@H](Cc3ccccc3)NC2=O)cc1`, the pA2 on Vasopressin receptor [2] was 8.27; at Vasopressin receptor [4], 8.1.

`CCOc1ccc(C[C@H]2NC(=O)CC3(CCCCC3)SSC[C@@H](C(=O)NCCNC(=O)[C@H](CCCN=C(N)N)NC(=O)[C@@H](N)CCCN=C(N)N)NC(=O)[C@H](CC(N)=O)NC(=O)[C@H](C(C)C)NC(=O)[C@H](Cc3ccccc3)NC2=O)cc1`: the pA2 was 7.93 on Vasopressin receptor [2] and 7.61 on Vasopressin receptor [4].

Regarding `CCOc1ccc(C[C@H]2NC(=O)CC3(CCCCC3)SSC[C@@H](C(=O)NCCNC(=O)CN)NC(=O)[C@H](CC(N)=O)NC(=O)[C@H](C(C)C)NC(=O)[C@H](Cc3ccccc3)NC2=O)cc1`, the pA2 on Vasopressin receptor [2] is listed as 7.61; at Vasopressin receptor [4], 6.59.

For `CCOc1ccc(C[C@H]2NC(=O)CC3(CCCCC3)SSC[C@@H](C(=O)N3CCC[C@H]3C(=O)NCCNC(=O)[C@H](N)CCCN)NC(=O)[C@H](CC(N)=O)NC(=O)[C@H](C(C)C)NC(=O)[C@H](Cc3ccccc3)NC2=O)cc1`, the pA2 on Vasopressin receptor [2] is given as 7.86; at Vasopressin receptor [4] it was 7.92.

For the molecule `CCOc1ccc(C[C@H]2NC(=O)CC3(CCCCC3)SSC[C@@H](C(=O)NCCN)NC(=O)[C@H](CC(N)=O)NC(=O)[C@H](C(C)C)NC(=O)[C@H](Cc3ccccc3)NC2=O)cc1`, the pA2 on Vasopressin receptor [2] is given as 8.15; on Vasopressin receptor [4], 7.07.

In the case of `CCOc1ccc(C[C@H]2NC(=O)CC3(CCCCC3)SSC[C@@H](C(=O)NCCNC(=O)[C@@H](N)CCCN=C(N)N)NC(=O)[C@H](CC(N)=O)NC(=O)[C@H](C(C)C)NC(=O)[C@H](Cc3ccccc3)NC2=O)cc1`, the pA2 on Vasopressin receptor [2] was 7.95; at Vasopressin receptor [4], 7.54.

On to `CCOc1ccc(C[C@H]2NC(=O)CC3(CCCCC3)SSC[C@@H](C(=O)N3CCC[C@H]3C(=O)N[C@@H](CCCN=C(N)N)C(=O)NCC(=O)NCCN)NC(=O)[C@H](CC(N)=O)NC(=O)[C@H](C(C)C)NC(=O)[C@H](Cc3ccccc3)NC2=O)cc1`, for which the ED in experiment [1] was found to be 0.32 nM/kg; in experiment [3] it was 1.2 nM/kg. Moreover, the values for the pA2 at Vasopressin receptor [2] and at Vasopressin receptor [4] were 8.33 and 7.82, respectively.

Regarding `CCOc1ccc(C[C@H]2NC(=O)CC3(CCCCC3)SSC[C@@H](C(=O)N3CCC[C@H]3C(=O)N[C@@H](CCCN=C(N)N)C(=O)NCCN)NC(=O)[C@H](CC(N)=O)NC(=O)[C@H](C(C)C)NC(=O)[C@H](Cc3ccccc3)NC2=O)cc1`, the ED was 0.69 nM/kg in experiment [1] and 1.1 nM/kg in experiment [3]. The pA2 was 8 on Vasopressin receptor [2] and 7.79 at Vasopressin receptor [4].

`CCOc1ccc(C[C@H]2NC(=O)CC3(CCCCC3)SSC[C@@H](C(=O)N[C@@H](CCCN=C(N)N)C(=O)NCC(=O)NCCNC(=O)[C@@H](N)CCCN=C(N)N)NC(=O)[C@H](CC(N)=O)NC(=O)[C@H](C(C)C)NC(=O)[C@H](Cc3ccccc3)NC2=O)cc1`: the values for the pA2 on Vasopressin receptor [2] and at Vasopressin receptor [4] were 7.96 and 7.87, respectively.

Take `CCOc1ccc(C[C@H]2NC(=O)CC3(CCCCC3)SSC[C@@H](C(=O)N3CCC[C@H]3C(=O)N[C@@H](CCCN=C(N)N)C(=O)NCC(N)=O)NC(=O)[C@H](CC(N)=O)NC(=O)[C@H]([C@@H](C)CC)NC(=O)[C@H](Cc3ccccc3)NC2=O)cc1`: the ED in experiment [1] and in experiment [3] was 1.2 nM/kg each time. The figures for the pA2 at Vasopressin receptor [2] and at Vasopressin receptor [4] were 7.78 and 7.75, respectively.

In the case of `CC(C)C[C@H]1NC(=O)CC2(CCCCC2)SSC[C@@H](C(=O)NCCNC(=O)[C@@H](N)CCCN=C(N)N)NC(=O)[C@H](CC(N)=O)NC(=O)[C@H](C(C)C)NC(=O)[C@H](Cc2ccccc2)NC1=O`, the pA2 at Vasopressin receptor [2] is 6.08; at Vasopressin receptor [4], below 5.5.

As for `CCOc1ccc(C[C@H]2NC(=O)CC3(CCCCC3)SSC[C@@H](C(=O)N3CCC[C@H]3C(=O)N[C@@H](CCCN=C(N)N)C(=O)NCC(N)=O)NC(=O)[C@H](CC(N)=O)NC(=O)[C@H](C(C)C)NC(=O)[C@H](Cc3ccccc3)NC2=O)cc1` ([dY](Et)FVNCPRG-NH2; linker N-5 via X1), the ED in experiment [1] was 0.45 nM/kg; in experiment [3] it was 1.1 nM/kg. For the same molecule, the pA2 at Vasopressin receptor [2] is 8.22; on Vasopressin receptor [4], 7.81.

The record behind these values is ChEMBL document CHEMBL1125323, “Potent V2/V1a vasopressin antagonists with C-terminal ethylenediamine-linked retro-amino acids” (J Med Chem, 1992).
